Data set [1] deals with T1, Sterol O-acyltransferase 1 (Mus musculus) (UniProt Q61263).
T1 sequence (whole entry): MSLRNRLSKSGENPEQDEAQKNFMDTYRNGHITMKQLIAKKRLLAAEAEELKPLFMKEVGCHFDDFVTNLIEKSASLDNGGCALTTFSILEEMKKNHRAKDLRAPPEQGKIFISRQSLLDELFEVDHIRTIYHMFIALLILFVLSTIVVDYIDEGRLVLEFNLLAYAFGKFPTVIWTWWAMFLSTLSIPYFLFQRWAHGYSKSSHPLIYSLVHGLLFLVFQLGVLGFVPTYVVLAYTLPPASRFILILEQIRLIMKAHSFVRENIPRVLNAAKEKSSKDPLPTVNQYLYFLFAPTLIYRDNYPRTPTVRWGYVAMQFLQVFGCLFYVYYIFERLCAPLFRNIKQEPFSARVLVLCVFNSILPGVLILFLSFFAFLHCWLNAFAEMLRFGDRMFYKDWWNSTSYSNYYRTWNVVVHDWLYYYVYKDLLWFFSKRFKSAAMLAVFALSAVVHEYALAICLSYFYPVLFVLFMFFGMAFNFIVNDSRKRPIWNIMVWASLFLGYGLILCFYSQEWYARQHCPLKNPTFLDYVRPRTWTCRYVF
The data set can be described thus: In Vitro evaluation for the CF1 liver enzyme activity on Acyl cholesterol acyltransferase at concentration 100 uM. It counts as functional, tissue-based. The essentials:
(§1)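 Liver was taken from CF1 male mice and made into 10% homogenates, which were incubated with test compound at 50, 100 or 200 µM. Each enzyme was assayed by its literature method, and protein was measured by Lowry. N = 6. Activity is expressed as % of untreated control ± SD.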

Data set [2] concerns the target Acetyl-CoA carboxylase 1 (Mus musculus) (UniProt Q5SWU9). Description: In Vitro evaluation for the CF1 liver enzyme activity on Acetyl-CoA carboxylase at concentration 100 uM. An outline of the steps: as §1
Data set [3] has as its system Rattus norvegicus. Description: Compound was evaluated for the hypolipidemic activity at 20 mg/kg per day orally for 14 days on phospholipids content in rat HDL. The format is functional. The conditions noted are these: route oral. The essentials: (§2)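 Male Sprague–Dawley rats (~300 g) were dosed orally each day. Blood was drawn from the abdominal vein. Lipoprotein fractions (chylomicron, VLDL, LDL, HDL) were separated by the Hatch–Lees and Havel methods. Each fraction was assayed for cholesterol, triglyceride (enzymatic kit), neutral lipids, phospholipids and Lowry protein. Values are % of 1% CMC vehicle control, N = 6.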

For data set [4], the system named is Rattus norvegicus. The data set can be described thus: Compound was evaluated for the hypolipidemic activity at 20 mg/kg per day orally for 14 days on cholesterol content in rat lipoprotein chylomicron. The format is functional. As to conditions: route oral. An outline of the steps: as §2
Data set [5] addresses T2, 3-hydroxy-3-methylglutaryl-coenzyme A reductase (Mus musculus) (UniProt Q01237).
T2 sequence (whole entry): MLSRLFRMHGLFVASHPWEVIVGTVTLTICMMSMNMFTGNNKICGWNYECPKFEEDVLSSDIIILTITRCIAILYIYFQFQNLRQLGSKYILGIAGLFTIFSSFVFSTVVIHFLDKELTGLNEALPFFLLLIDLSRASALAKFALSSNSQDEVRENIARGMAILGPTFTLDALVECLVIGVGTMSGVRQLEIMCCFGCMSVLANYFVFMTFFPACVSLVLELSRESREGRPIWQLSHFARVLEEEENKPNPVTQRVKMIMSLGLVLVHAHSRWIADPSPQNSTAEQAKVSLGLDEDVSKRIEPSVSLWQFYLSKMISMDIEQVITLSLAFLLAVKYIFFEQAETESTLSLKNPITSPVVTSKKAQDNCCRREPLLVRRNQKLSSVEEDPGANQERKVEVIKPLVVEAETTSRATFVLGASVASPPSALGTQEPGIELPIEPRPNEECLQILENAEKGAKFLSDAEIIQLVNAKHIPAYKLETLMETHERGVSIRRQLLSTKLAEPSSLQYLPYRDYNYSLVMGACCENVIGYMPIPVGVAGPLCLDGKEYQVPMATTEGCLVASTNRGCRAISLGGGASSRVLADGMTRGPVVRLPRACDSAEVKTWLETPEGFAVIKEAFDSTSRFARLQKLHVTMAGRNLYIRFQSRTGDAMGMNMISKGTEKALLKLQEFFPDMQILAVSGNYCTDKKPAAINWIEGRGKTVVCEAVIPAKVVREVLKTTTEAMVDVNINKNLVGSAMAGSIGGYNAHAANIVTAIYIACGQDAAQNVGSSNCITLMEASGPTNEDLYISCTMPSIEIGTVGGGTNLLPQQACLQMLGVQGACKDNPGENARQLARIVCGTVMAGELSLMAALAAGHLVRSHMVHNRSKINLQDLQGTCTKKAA
The data set can be described thus: In Vitro evaluation for the CF1 liver enzyme activity on HMG-CoA reductase at concentration 50 uM. The essentials:
as §1

In data set [6] the target is T2, 3-hydroxy-3-methylglutaryl-coenzyme A reductase (Mus musculus). The data set can be described thus: In Vivo effect for the hypolipidemic activity on HMG-CoA reductase in CF1 mice after 16 days of oral administration at a dose of 60 mg/kg. The format is organism-based. More on the design: dose 60 mg/kg. An outline of the steps:
(§3)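 CF1 male mice are dosed orally at 10–60 mg/kg per day for 16 days, with 1% CMC as the control vehicle. Liver is homogenized at 10% in 0.25 M sucrose + 0.001 M EDTA, pH 7.2. Enzymes are assayed by literature methods, with Lowry protein. Activity is given as % of control (X ± SD, N = 6), with p from Student's t test.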

Data set [7] relates to Rattus norvegicus. The data set can be described thus: Compound was evaluated for the hypolipidemic activity at 20 mg/kg per day orally for 14 days on protein content in rat VLDL. It counts as functional. The conditions noted are these: route oral. The essentials: as §2
Data set [8] deals with Rattus norvegicus. The data set can be described thus: Compound was evaluated for the hypolipidemic activity at 20 mg/kg per day orally for 14 days on triglycerides content in rat small intestine. It counts as functional. As to conditions: route oral. The essentials: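 Male Sprague–Dawley rats were dosed orally for 14 days. Liver, small intestine and a 24-h fecal collection were lipid-extracted. Extracts were assayed for cholesterol (modified Liebermann–Burchard), triglyceride (enzymatic kit), neutral lipids, phospholipids and protein. Values are % of 1% CMC vehicle control, mean ± SD, N = 6.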

A further data set has as its system Mus musculus. Description: In Vivo effect for the hypolipidemic activity on Acetyl-CoA carboxylase in CF1 mice after 16 days administered orally at a dose of 10 mg/kg. It counts as functional. The conditions noted are these: route oral. An outline of the steps: as §3
The target of data set [9] is Cholesterol 7-alpha-hydroxylase (Cytochrome P450 7A1) (Mus musculus, UniProt Q64505). Description: In vivo effect on Cholesterol 7-alpha-hydroxylase activity in CF1 mice after 16 days at 40 mg/kg oral dose. It counts as functional, organism-based. More on the design: dose 40 mg/kg, route oral. The conditions noted are these: read-out: Control. The essentials: as §3
Cholesterol 7-alpha-hydroxylase (Cytochrome P450 7A1), sequence (Q64505 whole entry): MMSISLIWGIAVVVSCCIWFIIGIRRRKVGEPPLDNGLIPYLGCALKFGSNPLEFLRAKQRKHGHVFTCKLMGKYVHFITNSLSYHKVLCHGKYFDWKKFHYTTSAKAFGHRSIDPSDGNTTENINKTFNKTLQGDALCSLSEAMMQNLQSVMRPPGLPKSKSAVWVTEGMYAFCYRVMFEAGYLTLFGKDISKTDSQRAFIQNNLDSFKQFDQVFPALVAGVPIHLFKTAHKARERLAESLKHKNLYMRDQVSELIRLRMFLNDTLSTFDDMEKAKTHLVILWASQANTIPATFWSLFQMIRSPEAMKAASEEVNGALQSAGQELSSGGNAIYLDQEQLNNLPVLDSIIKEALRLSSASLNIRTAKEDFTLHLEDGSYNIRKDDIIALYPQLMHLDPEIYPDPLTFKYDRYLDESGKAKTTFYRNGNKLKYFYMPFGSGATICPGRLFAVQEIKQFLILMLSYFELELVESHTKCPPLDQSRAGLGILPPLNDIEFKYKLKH

For the compound `COc1ccc(C2C(=O)c3ccccc3C2=O)cc1` [ANISINDIONE], the Control worked out at 63% in data set [1]; 93% in data set [2]; 87% in the data set with Rattus norvegicus [3]; 96% in the data set with Rattus norvegicus [4]; 107% in data set [5]; 126% in [6]. For the same compound, the Control is given as 106% with Rattus norvegicus [7], 89% in the data set with Rattus norvegicus [8] and 89% in the data set on Mus musculus. In data set [9], the activity at 384 h came to 55%.
